# This is a sample that favours compounds with a hit; in the whole collection about 1.2% have one here.
# NPR2 activator – GC-B (human) receptor activation. AID 1920062. hit rate 0.11% among 370,000. P20594. activation, % at 10 µM. HEK293-GC-B cells, CNP EC30, cGMP TR-FRET; 0% at EC30 CNP, 100% saturating CNP;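 active = activation at 10 µM reaching about 35% in either raw or pattern-adjusted values, limit read from the data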
# ASAP1 inh – ASAP1 ArfGAP inhibition | hit rate 0.19% among 360,000 | inhibition, % at 16.5 µM | Q9ULH1 | ASAP1-stimulated ARF1 GTP hydrolysis, GDP FP detection; in the data active = inhibition above about 25%;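 note: 0% = vehicle with enzyme and substrate and 100% = no enzyme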
# ARFGAP1 inhibitor – inhibitors of rat ARFGAP1. inhibition, % at 16.5 µM. AID 651572. Arfgap1-stimulated ARF1 GTP hydrolysis, GDP FP detection. Q62848. hit rate 0.26% among 360,000;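 active = inhibition above a per-plate limit, mean inhibition of low control wells plus 3 SD, cut at about 25% in these data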;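 note: 0% = DMSO wells with enzyme and 100% = wells lacking Arfgap1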
#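 Assay system: Rat Arfgap1 GAP domain (His6, aa 1-136), purified enzyme | Buffer or medium: HEPES 25 mM pH 7.5, NaCl 150 mM, MgCl2, DTT | Schedule: GTP hydrolysis reaction 2 h at 25 °C | Signal: FP of antibody-bound GDP Alexa 633 tracer, ex 620/em 688 nm | Measure: Percent inhibition of Arfgap1-stimulated GTP hydrolysis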
# NPR1 activator – GC-A (human) enzyme activation | activation, % at 10 µM | P16066 | HEK293 GC-A cells, cGMP TR-FRET, EC30 ANP; 0% at EC30 ANP, 100% saturating ANP | hit rate 0.14% among 370,000; in the data active = activation above about 40%
# core dimer inh – HCV core protein dimerization inhibition | inhibition, % at 5 µM | TR-FRET GST/Flag-core106 dimerization, 1536-well | hit rate 0.33% among 300,000;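 active = inhibition above the mean of all tested compounds plus 3 SD, set per screening campaign, cut at about 45% in these data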
#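 Test system: GST/Flag-tagged HCV core106 proteins; Medium: KF-containing HEPES buffer, pH 7.45, DTT, CHAPS, BSA; Times: compound-protein-antibody incubation 4 h at 22.5 °C; Detection: TR-FRET 671 and 617 nm emission; Benchmarks: wells lacking GST-core106 and wells with excess unlabelled core106.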
# CTSL1 counter – blocks F. hepatica cathepsin L1 in PFM18AAP counter-screen | hit rate 0.49% among 300,000 | recombinant F. hepatica cathepsin L1, Z-Leu-Arg-MCA fluorescence | inhibition, % at 5.96 µM;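 active = inhibition above the mean of all tested compounds plus 3 SD, set per screening campaign, cut at about 17% in these data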;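 note: 0% = plate median of test compound wells and 100% = 1 µM Z-Phe-Ala-diazomethylketone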
# Numbers without * were called inactive; nt = no result given; ! = a repeat was not active.
SMILES,NPR2 activator,ASAP1 inh,ARFGAP1 inhibitor,NPR1 activator,core dimer inh,CTSL1 counter
Cc1ccccc1OCC(=O)Nc1sc(C(=O)Nc2cccc(C)c2C)c(C)c1C#N,-8.8,nt,nt,55.8*,26.1,3.4
CC(/C=C/c1ccc(N(C)C)cc1)=N\N=C(/N)SC1CC(=O)N(c2ccc(C(=O)O)cc2)C1=O (stereo not given),-0.1,-0.3,-4.6,-5.9,-15.5,22.4*
Cc1cccc(Nc2nnc(-c3ccc(N4CCOCC4)c([N+](=O)[O-])c3)c3ccccc23)c1,48.2*,-4.0,-4.7,31.9,24.5,-0.2
S=c1nc(Cc2ccc(Cl)cc2)[nH]c2ccccc12,20.6,4.6,-4.4,16.5,53.8*,0.6
O=C(O)c1cc2c(cc1NC(=O)c1ccccc1C(F)(F)F)OCCCO2,1.8,-4.3,-0.1,-1.8,6.0,-2.7
CC(C)N(C(=O)CN(C#N)c1nc(N(C)C)nc(N(C)C)n1)c1ccccc1,-1.0,-4.2,9.0,-2.0,4.7,-0.2
CCN1CCN(Cc2ccc(NC(=O)c3ccc(C)c(NC(=O)c4ccc5n[nH]nc5c4)c3)cc2C(F)(F)F)CC1,-2.2,-6.0,6.0,1.9,6.5,-5.6
COc1ccc(/C=N/Nc2nncc3ccccc23)cc1,-6.2,14.1,5.2,-3.6,0.1,52.5*
Cc1c(C(=O)OCC2CCCO2)[nH]c2c1C(=O)CC(c1ccco1)C2 (stereo not given),nt,nt,nt,nt,86.2*,-0.4
O=C(CCl)Nc1cn(-c2ccccc2)nc1-c1ccc(F)cc1,-2.5,3.2,5.5,-3.3,1.1,77.1*
Cc1ccc(S(=O)(=O)N[C@@H](Cc2ccccc2)C(=O)CCl)cc1,-5.7,13.0,-1.3,-13.4,14.2,69.8*
CC(=O)Nc1ccc(NC(=O)CSc2ccc(-c3cccnc3)nn2)cc1,-3.5,4.7,-3.4,2.4,4.8,2.8
CC(CCc1ccccc1)NC(=O)c1ccccc1F (stereo not given),6.5,5.2,11.6,-0.1,-10.3,-4.7
CCOC(=O)C(C)Sc1nnc(Cn2c(=O)sc3ccccc32)n1-c1ccccc1 (stereo not given),-8.7,1.9,-1.8,-3.3,-1.7,-2.0
O=C1N[C@@H](Cc2cn(S(=O)(=O)c3c(F)c(F)c(F)c(F)c3F)c3ccccc23)C(=O)N[C@H]1Cc1ccccc1,nt,nt,nt,nt,49.4*,1.9
COc1ccc(/C=C/C(=O)NCC(=O)N/N=C/c2cc(Br)ccc2OCc2ccccc2)cc1,-6.7,-1.8,1.5,-4.6,49.1*,7.3
O=C(O)c1ccccc1OC(C(=O)Nc1cc(Cl)cc(Cl)c1)c1ccccc1 (stereo not given),-11.3,-11.0,0.0,-13.6,6.7,-2.7
CCCCN(C(=O)c1cc(-c2ccco2)nc2ccccc12)c1c(N)n(CCCC)c(=O)[nH]c1=O,-13.3,-17.3,-7.5,-3.1,36.5,6.3
CCN(CC)CCC(=O)c1ccc(F)cc1,-1.3,3.2,15.1,74.3*,0.0,3.9
CCCC(=O)Nc1nc(-c2ccc(Cl)s2)cs1,1.4,-5.2,7.7,54.8*,7.0,-0.1
C/C=C\C=C/C(=O)Nc1cccc(C2=NOC3(C2)C[C@@H](C(N)=O)N(C(=O)/C=C/CC)C3)c1 (stereo not given in full),nt,nt,nt,nt,52.7*,3.8
Cc1cc(C)cc(NC(=O)C2(c3cccs3)CCOCC2)c1,-16.0,4.7,11.0,-33.9,5.4,-0.5
O=C1N[C@@H](Cc2cn(S(=O)(=O)c3ccc([N+](=O)[O-])cc3)c3ccccc23)C(=O)N[C@H]1Cc1ccccc1,-3.9,-0.6,12.2,-4.3,0.6,2.4
COc1ccc(-c2c(C)sc(NC(=O)c3ccnn3C)c2C#N)cc1,1.4,12.1,5.7,2.2,70.6*,0.5
CC(C)NC(=S)NNc1ncnc2sc3c(c12)CC(C)(C)OC3,38.1*,12.3,1.8,32.9,-4.0,1.6
SMILES,NPR2 activator,ASAP1 inh,ARFGAP1 inhibitor,NPR1 activator,core dimer inh,CTSL1 counter
O=C1c2ccccc2C(=O)c2c(Nc3ccc(CCO)cc3)ccc(O)c21,-3.5,0.5,-3.5,-11.7,-43.8,0.5
COc1ccc(S(=O)(=O)N2CCOCC2)cc1N=Nc1sc(N)nc1-c1ccccc1,44.5*,1.3,-11.7,55.3*,-8.5,-1.3
CC(=O)Nc1cc(-c2cccc(N)c2)cn2c(-c3ccc(C(C)=O)cc3)cnc12,34.5*,-7.5,3.0,5.8,nt,nt
Oc1cc(NCc2ccc(F)cc2)cc2cccnc12,4.0,-1.6,-5.2,1.6,nt,nt
Cc1ccc(C2C(C=Nc3c(C)n(C)n(-c4ccccc4)c3=O)=C(c3ccccc3)Oc3ccccc32)cc1 (stereo not given),0.8,0.0,-2.8,-4.5,46.4*,0.0
CC1OC(Nc2ccc(N=Nc3ccccc3)cc2)C(O)C(O)C1O (stereo not given),-1.4,6.2,1.4,10.1,-14.8,6.0
CN(C)CCC(=O)c1ccc2c(c1)OCO2,-14.2,-1.8,-2.7,20.0,-1.4,6.4
COc1cc(-c2cc(NC(C)=O)c3ncc(-c4ccc(C(C)=O)cc4)n3c2)cc(OC)c1OC,46.2*,14.8,-4.9,46.5*,nt,nt
COC(=O)c1ccc(N2C(=O)CC(SCCN)C2=O)cc1 (stereo not given),-1.0,0.1,-3.8,-2.2,-0.4,-5.3
C#CCNC(=O)C[C@H]1C[C@@]2(C(=O)OC)C(=C[C@H](C(C)C)O[C@@H]2C2CC2)N(Cc2ccccc2)C1=O,1.5,5.1,-15.5,-5.3,nt,nt
CCn1cnc2c1c(=O)n(Cc1ccc(C(=O)OC)cc1)c(=O)n2Cc1ccccc1,35.1*,7.7,3.7,-12.7,5.0,-2.3
O=C(N/N=C/C(Br)=C/c1ccccc1)c1n[nH]c2c1CCC2,nt,nt,nt,nt,68.8*,6.2
O=C(Cc1ccc(-n2c(=O)c3ccccc3n(Cc3ccccc3Cl)c2=O)cc1)NCC1CCCO1 (stereo not given),61.5*,-4.8,6.2,53.4*,2.2,1.2
CC1CCN(S(=O)(=O)c2ccc3c4c2CC(=O)N4CC(C)S3)CC1 (stereo not given),29.7,1.7,-0.1,19.6,-2.3,31.3*
c1csc(CNc2ncnc3ccc(-c4ccc5c(c4)OCO5)cc23)c1,32.5*!,10.6,-1.3,2.0,nt,nt
CCC(C)C(Nc1ncnc2scc(-c3ccccc3)c12)C(=O)O (stereo not given),0.5,2.5,-1.8,3.1,1.3,-0.3
COc1cc2c(cc1OC)CN(CC(=O)Nc1ccc(S(=O)(=O)N3CCCC3)cc1)CC2,6.0,-4.6,-4.9,1.7,-1.3,3.4
CN(C)C=Nc1nc2c(Br)ccc(Br)c2cc1C(=O)NCC(C)(C)C,-8.2,nt,nt,48.2*,nt,nt
O=C1c2ccccc2C(Nc2cccnc2)N1Cc1ccc2c(c1)OCO2 (stereo not given),-2.9,-3.1,5.0,-2.0,3.7,0.2
CC(C)C[C@H](N)c1nnc(S(=O)(=O)Cc2ccc(F)cc2)o1,nt,nt,nt,nt,-5.5,53.8*
CC(C)c1ccc(S(=O)(=O)/N=C2\C=C(NS(=O)(=O)c3ccccc3)C(=O)c3ccccc32)cc1,-4.9,9.8,-12.3,-3.1,0.8,2.5
Clc1ccc(OCCSc2ncccn2)cc1,-7.1,0.7,2.8,54.6*,-5.3,1.8
COC(=O)CCC(=O)OC1(C)C(=O)C=C2C=C(C3CC3)N(c3cccc(C#N)c3)C=C2C1=O (stereo not given),0.7,-6.0,5.5,-2.6,-9.6,-3.1

# Screens (PubChem BioAssay)
